# In ChEMBL document CHEMBL2034960, “Bryonolic acid transcriptional control of anti-inflammatory and antioxidant genes in macrophages in vitro and in vivo” (J Nat Prod, 2012):
# The source made the active and inactive calls. The rule behind the calls is not given here.
# Experiments:
# [1] = tested on: RAW264.7; experiment: Antioxidant activity in mouse RAW264.7 cells assessed as induction of HO1 expression at 50 uM after 24 hrs by immunoblot analysis; type: functional, cell-based
# [2] = tested on: RAW264.7; experiment: Antioxidant activity in LPS-stimulated mouse RAW264.7 cells assessed as induction of HO-1 protein expression at 50 uM after 24 hrs by immunoblot analysis; type: functional, cell-based
# [3] = target: T1, Nuclear factor erythroid 2-related factor 2 (Mus musculus) (UniProt Q60795); experiment: Induction of Nrf2-mediated CAT mRNA expression in mouse RAW264.7 cells at 100 uM after 20 hrs by quantitative RT-PCR analysis relative to control; type: cell-based
# T1 sequence (whole entry): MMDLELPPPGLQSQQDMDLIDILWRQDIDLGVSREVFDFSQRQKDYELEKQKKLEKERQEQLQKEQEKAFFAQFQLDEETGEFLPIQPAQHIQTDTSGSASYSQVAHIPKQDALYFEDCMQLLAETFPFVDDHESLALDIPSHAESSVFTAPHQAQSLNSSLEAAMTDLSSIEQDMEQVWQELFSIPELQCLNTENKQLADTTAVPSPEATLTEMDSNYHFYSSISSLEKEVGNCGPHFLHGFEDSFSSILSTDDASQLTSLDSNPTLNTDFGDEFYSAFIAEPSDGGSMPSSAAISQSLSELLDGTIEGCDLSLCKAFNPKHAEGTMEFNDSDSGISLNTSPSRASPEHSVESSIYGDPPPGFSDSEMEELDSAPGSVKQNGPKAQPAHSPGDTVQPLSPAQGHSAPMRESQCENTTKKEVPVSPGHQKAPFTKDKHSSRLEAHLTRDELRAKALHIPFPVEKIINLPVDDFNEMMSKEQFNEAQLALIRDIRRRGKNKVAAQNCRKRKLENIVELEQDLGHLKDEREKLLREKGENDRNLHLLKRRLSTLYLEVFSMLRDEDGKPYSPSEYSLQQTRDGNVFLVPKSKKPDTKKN
# [4] = target: T1, Nuclear factor erythroid 2-related factor 2 (Mus musculus); experiment: Induction of Nrf2-mediated HO1 mRNA expression in mouse RAW264.7 cells at 100 uM after 24 hrs by quantitative RT-PCR analysis relative to control; type: cell-based
# [5] = tested on: RAW264.7; experiment: Antioxidant activity in LPS-stimulated mouse RAW264.7 cells assessed as induction of HO-1 mRNA expression at 100 uM after 4 hrs by RT-PCR analysis; type: functional, cell-based
# [6] = tested on: RAW264.7; experiment: Antiinflammatory activity in mouse RAW264.7 cells assessed as inhibition of LPS-induced nitric oxide production at 50 to 100 uM after 24 hrs by Griess method; type: functional; design: scale not given: the % may be the effect or the level left
# [7] = tested on: RAW264.7; experiment: Antioxidant activity in mouse RAW264.7 cells assessed as induction of HO1 expression at 100 uM after 66 hrs by immunoblot analysis; type: functional, cell-based
# [8] = tested on: Mus musculus; experiment: Induction of HO1 […] expression in Nrf2-knock out C57BL/6 mouse liver at 500 mg/kg, ip measured after 8 hrs by immunoblot analysis
# [9] = tested on: RAW264.7; experiment: Cytotoxicity against mouse RAW264.7 cells at 1000 uM after 24 hrs by MTT assay; type: cell-based; details: raw264.7, 24 h
# [10] = tested on: RAW264.7; experiment: Antioxidant activity in LPS-stimulated mouse RAW264.7 cells assessed as induction of HO-1 mRNA expression at 100 uM after 20 hrs by RT-PCR analysis relative to control; type: functional
# [11] = target: T1, Nuclear factor erythroid 2-related factor 2 (Mus musculus); experiment: Induction of Nrf2-mediated GR mRNA expression in mouse RAW264.7 cells at 100 uM after 20 hrs by quantitative RT-PCR analysis relative to control; type: cell-based
# [12] = tested on: RAW264.7; experiment: Antioxidant activity in LPS-stimulated mouse RAW264.7 cells assessed as induction of HO-1 protein expression at 100 uM after 24 hrs by immunoblot analysis; type: functional, cell-based
# [13] = tested on: RAW264.7; experiment: Antioxidant activity in mouse RAW264.7 cells assessed as induction of HO1 expression at 100 uM after 72 hrs by immunoblot analysis; type: functional, cell-based
# [14] = tested on: RAW264.7; experiment: Antioxidant activity in LPS-stimulated mouse RAW264.7 cells assessed as induction of HO-1 mRNA expression at 100 uM after 24 hrs by RT-PCR analysis; type: functional, cell-based
# [15] = target: T1, Nuclear factor erythroid 2-related factor 2 (Mus musculus); experiment: Induction of Nrf2-mediated NQO1 mRNA expression in mouse RAW264.7 cells at 100 uM after 24 hrs by quantitative RT-PCR analysis relative to control; type: cell-based
# Summary of the method: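 RAW 264.7 cells (DMEM, 10% FBS, 37°C, 5% CO2) exposed to 100 μM compound for a series of time points without stated LPS activation. Total RNA isolated, converted to cDNA, and NQO1 quantified by TaqMan real-time RT-PCR using mouse-specific assays. Fold change versus control derived by the ΔΔCt relative quantification method (40 cycles, 95/60 °C).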
# [16] = tested on: RAW264.7; experiment: Antioxidant activity in mouse RAW264.7 cells assessed as induction of HO1 expression at 100 uM after 48 hrs by immunoblot analysis; type: functional, cell-based
# [17] = Solubility of the compound in DMSO; type: physicochemical
# [18] = target: T1, Nuclear factor erythroid 2-related factor 2 (Mus musculus); experiment: Induction of nuclear translocation of Nrf2 in mouse RAW264.7 cells assessed as decrease in cytoplasmic fraction at 100 uM after 1 hr; type: cell-based
# Summary of the method: (§1)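 RAW 264.7 macrophages treated with 50 or 100 μM compound for various times (1–4 h window examined). Cytoplasmic and nuclear fractions were separated and probed for Nrf2 by immunoblot. Translocation was scored as loss of cytoplasmic Nrf2 and nuclear accumulation relative to DMSO control.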
# [19] = target: T1, Nuclear factor erythroid 2-related factor 2 (Mus musculus); experiment: Induction of Nrf2-mediated HO1 […] expression in C57BL/6 mouse primary peritoneal macrophages at 50 uM after 48 hrs by immunoblot analysis
# [20] = target: T1, Nuclear factor erythroid 2-related factor 2 (Mus musculus); experiment: Induction of Nrf2-mediated CAT mRNA expression in mouse RAW264.7 cells at 100 uM after 4 to 24 hrs by quantitative RT-PCR analysis relative to control; type: cell-based
# [21] = target: T1, Nuclear factor erythroid 2-related factor 2 (Mus musculus); experiment: Induction of Nrf2-mediated GCLC mRNA expression in mouse RAW264.7 cells at 100 uM after 20 hrs by quantitative RT-PCR analysis relative to control; type: cell-based
# [22] = target: T1, Nuclear factor erythroid 2-related factor 2 (Mus musculus); experiment: Induction of nuclear translocation of Nrf2 in mouse RAW264.7 cells assessed as decrease in cytoplasmic fraction at 50 uM after 1 hr; type: cell-based; summary of the method: as §1
# [23] = tested on: RAW264.7; experiment: Antioxidant activity in mouse RAW264.7 cells assessed as induction of HO1 expression at 100 uM after 6 hrs by immunoblot analysis; type: functional, cell-based
# [24] = target: T1, Nuclear factor erythroid 2-related factor 2 (Mus musculus); experiment: Induction of Nrf2-mediated HO1 […] expression in C57BL/6 mouse primary peritoneal macrophages after 48 hrs by immunoblot analysis
# [25] = tested on: RAW264.7; experiment: Antioxidant activity in LPS-stimulated mouse RAW264.7 cells assessed as induction of HO-1 protein expression after 24 hrs by immunoblot analysis; type: functional, cell-based
# [26] = tested on: RAW264.7; experiment: Antioxidant activity in mouse RAW264.7 cells assessed as induction of HO1 expression after 24 hrs by immunoblot analysis
# [27] = tested on: RAW264.7; experiment: Antiinflammatory activity in mouse RAW264.7 cells assessed as inhibition of LPS-induced iNOS […] expression at 50 uM after 24 hrs by immunoblot analysis; type: functional, cell-based
# [28] = tested on: RAW264.7; experiment: Antiinflammatory activity in mouse RAW264.7 cells assessed as inhibition of LPS-induced iNOS protein expression at 50 to 100 uM by immunoblot analysis; type: functional, cell-based; details: TDE = time-dependent effect
smiles,measurement,setting,value
CC1(C)[C@@H](O)CC[C@]2(C)C3=C(CC[C@@H]12)[C@@]1(C)CC[C@@]2(C)CC[C@@](C)(C(=O)O)C[C@H]2[C@]1(C)CC3 [BRYONOLIC ACID],Activity,[1],Active
same,Activity,[2],Active
same,fold change (FC),[3],3.5
same,Activity,[4],Active
same,Activity,[5],Active
same,Activity,[6],72%
same,Activity,[7],inactive
same,Activity,[8],inactive
same,Activity,[9],Toxic
same,fold change (FC),[10],11.3
same,fold change (FC),[11],1.5
same,Activity,[12],Active
same,Activity,[13],inactive
same,Activity,[14],Active
same,Activity,[15],Active
same,Activity,[16],Active
same,solubility,[17],soluble
same,Activity,[18],Active
same,Activity,[19],Active
same,Activity,[20],Active
same,fold change (FC),[21],1.8
same,Activity,[22],Active
same,Activity,[23],Active
same,Activity,[24],Dose-dependent effect
same,Activity,[25],Dose-dependent effect
same,Activity,[26],Dose-dependent effect
same,Activity,[27],Active
same,Activity,[28],tde
